Where two headings read alike, the source gives them in different places.
Columns and labels:
SK-MEL-3 xenografts = assay: Tissue distribution in mice bearing SK-MEL-3 xenografts; type: in vivo, NCr^nu/nu mice; conditions: SK-MEL-3 xenograft mice; for Tissue distribution: Blood: tail vein
How it was run: (§1)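 Male athymic NCr nu/nu mice received 0.25 mL of cells (8 × 10⁶/mL in 1:1 D-PBS-glucose-pyruvate/Matrigel) into the right hind flank. Tumours were used at 100–500 mm³ (~21 days). Tail-vein bolus of ~74 KBq tracer in 0.05 mL; n = 5 per time point. Mice were killed by CO₂ at 1, 4 and 24 h. Organs and tumour were weighed wet and gamma-counted; results are %ID/g, mean ± SD.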

A375 xenografts = assay: Tissue distribution in mice bearing A375 xenografts; type: in vivo, NCr^nu/nu mice; conditions: A375 xenograft mice; for Tissue distribution: Blood: tail vein
How it was run: as §1

SK-MEL-3 tumors = assay: Effect of [^131I]MIP-1145 on SK-MEL-3 tumor growth and survival; type: in vivo, athymic nude mice; conditions: multiple doses, 25 MBq or 2.5 GBq/m^2
[1] = Pharmacokinetics and gamma camera imaging in cynomolgus monkeys; type: in vivo
How it was run: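 Four cynomolgus monkeys (2 female, 2 male), Telazol-anaesthetised, received 185 MBq radiotracer iv without thyroid blockade. Serial anterior/posterior gamma-camera imaging was performed. Blood was drawn at 5, 30, 60, 120 and 360 min and at 24, 48 and 72 h. Urine was pooled over 0–6, 6–24, 24–48 and 48–72 h. Analysis was non-compartmental, with CL = dose/AUC and Vss = MRT × CL.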

[2] = Projected human dosimetry extrapolated from cynomolgus monkey scintigraphy; type: in vivo, cynomolgus monkeys
How it was run: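 Regions of interest (total body, lung, kidney, thyroid, eye) were drawn on anterior/posterior monkey images at each time point. Uptake was normalised to % total body dose, with the first pre-voiding image set as 100%. Time integrals went into OLINDA/EXM: adult male phantom, 4.8 h bladder voiding interval, unit-density sphere model for eye. The intestine margin is referenced to a 45 Gy limit at 4.7 GBq/70 kg.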

[3] = Monte Carlo simulation of radiation dose to human eye substructures; conditions: human projection
B16F10 xenografts = conditions: cited from earlier work
[4] = both, cynomolgus monkey, blood, iv, 185 MBq
[5] = at anticipated human dose 4.7 GBq/70 kg patient
[6] = extrapolated from cynomolgus monkeys

## CCN(CC)CCNC(=O)c1cc(I)c(NC(=O)c2ccc(F)cc2)cc1OC [[^131I]MIP-1145, N-(2-diethylamino-ethyl)-4-(4-fluoro-benzamido)-5-iodo-2-methoxy-benzamide]
SK-MEL-3 xenografts; 1 hour
  Tissue distribution: Adipose: 4.15 ± 2.89 %ID/g
  Tissue distribution: Bone: 1.71 ± 0.28 %ID/g
  Tissue distribution: Brain: 0.82 ± 0.06 %ID/g
  Tissue distribution: Heart: 2.36 ± 0.18 %ID/g
  Tissue distribution: Kidneys: 16.55 ± 0.52 %ID/g
  Tissue distribution: Large Intestine: 2.93 ± 0.54 %ID/g
  Tissue distribution: Liver: 7.94 ± 1.12 %ID/g
  Tissue distribution: Lungs: 9.70 ± 1.28 %ID/g
  Tissue distribution: Skeletal Muscle: 1.39 ± 0.16 %ID/g
  Tissue distribution: Small Intestine: 15.19 ± 1.50 %ID/g
  Tissue distribution: Spleen: 7.26 ± 1.18 %ID/g
  Tissue distribution: Stomach: 12.85 ± 2.53 %ID/g
  Tissue distribution: Testes: 1.51 ± 0.18 %ID/g
  Tissue distribution: Tumor: 3.77 ± 1.68 %ID/g
SK-MEL-3 xenografts; 1 hour post-injection
  Tissue distribution: Blood: 0.75 ± 0.12 %ID/g
SK-MEL-3 xenografts; 4 hours
  Tissue distribution: Adipose: 1.03 ± 0.26 %ID/g
  Tissue distribution: Bone: 0.95 ± 0.14 %ID/g
  Tissue distribution: Brain: 0.19 ± 0.02 %ID/g
  Tissue distribution: Heart: 1.32 ± 0.18 %ID/g
  Tissue distribution: Kidneys: 13.12 ± 2.68 %ID/g
  Tissue distribution: Large Intestine: 18.91 ± 3.84 %ID/g
  Tissue distribution: Liver: 5.18 ± 0.59 %ID/g
  Tissue distribution: Lungs: 6.87 ± 1.33 %ID/g
  Tissue distribution: Skeletal Muscle: 0.73 ± 0.16 %ID/g
  Tissue distribution: Small Intestine: 17.21 ± 2.05 %ID/g
  Tissue distribution: Spleen: 3.75 ± 0.60 %ID/g
  Tissue distribution: Stomach: 10.74 ± 2.52 %ID/g
  Tissue distribution: Testes: 1.07 ± 0.09 %ID/g
  Tissue distribution: Tumor: 8.82 ± 3.55 %ID/g
SK-MEL-3 xenografts; 4 hours post-injection
  Tumor:blood ratio: 25.2
  Tissue distribution: Blood: 0.35 ± 0.04 %ID/g
SK-MEL-3 xenografts; 24 hours
  Tissue distribution: Adipose: 0.09 ± 0.05 %ID/g
  Tissue distribution: Bone: 0.09 ± 0.08 %ID/g
  Tissue distribution: Brain: 0.01 ± 0.01 %ID/g
  Tissue distribution: Heart: 0.04 ± 0.03 %ID/g
  Tissue distribution: Kidneys: 0.51 ± 0.18 %ID/g
  Tissue distribution: Large Intestine: 2.24 ± 0.67 %ID/g
  Tissue distribution: Liver: 0.50 ± 0.07 %ID/g
  Tissue distribution: Lungs: 0.29 ± 0.08 %ID/g
  Tissue distribution: Skeletal Muscle: 0.03 ± 0.02 %ID/g
  Tissue distribution: Small Intestine: 1.03 ± 0.24 %ID/g
  Tissue distribution: Spleen: 0.12 ± 0.03 %ID/g
  Tissue distribution: Stomach: 1.41 ± 0.53 %ID/g
  Tissue distribution: Testes: 0.22 ± 0.02 %ID/g
  Tissue distribution: Tumor: 5.91 ± 3.94 %ID/g
SK-MEL-3 xenografts; 24 hours post-injection
  Tumor:blood ratio: 197
  Tissue distribution: Blood: 0.03 ± 0.00 %ID/g
A375 xenografts; 1 hour
  Tissue distribution: Adipose: 1.56 ± 0.23 %ID/g
  Tissue distribution: Bone: 1.34 ± 0.12 %ID/g
  Tissue distribution: Brain: 0.60 ± 0.17 %ID/g
  Tissue distribution: Heart: 1.96 ± 0.33 %ID/g
  Tissue distribution: Kidneys: 14.26 ± 2.73 %ID/g
  Tissue distribution: Large Intestine: 2.69 ± 0.49 %ID/g
  Tissue distribution: Liver: 6.79 ± 1.33 %ID/g
  Tissue distribution: Lungs: 9.81 ± 0.88 %ID/g
  Tissue distribution: Skeletal Muscle: 1.03 ± 0.09 %ID/g
  Tissue distribution: Small Intestine: 9.19 ± 3.32 %ID/g
  Tissue distribution: Spleen: 4.54 ± 1.34 %ID/g
  Tissue distribution: Stomach: 6.22 ± 2.34 %ID/g
  Tissue distribution: Testes: 1.58 ± 0.22 %ID/g
  Tissue distribution: Tumor: 2.38 ± 0.75 %ID/g
A375 xenografts; 1 hour post-injection
  Tissue distribution: Blood: 0.46 ± 0.05 %ID/g
A375 xenografts; 4 hours
  Tissue distribution: Adipose: 1.10 ± 0.46 %ID/g
  Tissue distribution: Bone: 0.74 ± 0.07 %ID/g
  Tissue distribution: Brain: 0.16 ± 0.01 %ID/g
  Tissue distribution: Heart: 1.04 ± 0.06 %ID/g
  Tissue distribution: Kidneys: 8.53 ± 1.20 %ID/g
  Tissue distribution: Large Intestine: 13.81 ± 5.14 %ID/g
  Tissue distribution: Liver: 4.30 ± 0.45 %ID/g
  Tissue distribution: Lungs: 7.24 ± 1.31 %ID/g
  Tissue distribution: Skeletal Muscle: 0.58 ± 0.12 %ID/g
  Tissue distribution: Small Intestine: 12.44 ± 2.02 %ID/g
  Tissue distribution: Spleen: 2.57 ± 0.51 %ID/g
  Tissue distribution: Stomach: 4.57 ± 1.77 %ID/g
  Tissue distribution: Testes: 0.90 ± 0.13 %ID/g
  Tissue distribution: Tumor: 1.19 ± 0.07 %ID/g
A375 xenografts; 4 hours post-injection
  Tissue distribution: Blood: 0.26 ± 0.04 %ID/g
A375 xenografts; 24 hours
  Tissue distribution: Adipose: 0.13 ± 0.12 %ID/g
  Tissue distribution: Bone: 0.03 ± 0.02 %ID/g
  Tissue distribution: Brain: 0.01 ± 0.00 %ID/g
  Tissue distribution: Heart: 0.02 ± 0.02 %ID/g
  Tissue distribution: Kidneys: 0.21 ± 0.08 %ID/g
  Tissue distribution: Large Intestine: 1.35 ± 0.36 %ID/g
  Tissue distribution: Liver: 0.32 ± 0.06 %ID/g
  Tissue distribution: Lungs: 0.37 ± 0.15 %ID/g
  Tissue distribution: Skeletal Muscle: 0.02 ± 0.01 %ID/g
  Tissue distribution: Small Intestine: 0.59 ± 0.24 %ID/g
  Tissue distribution: Spleen: 0.15 ± 0.20 %ID/g
  Tissue distribution: Stomach: 0.67 ± 0.27 %ID/g
  Tissue distribution: Testes: 0.16 ± 0.05 %ID/g
  Tissue distribution: Tumor: 0.04 ± 0.02 %ID/g
A375 xenografts; 24 hours post-injection
  Tissue distribution: Blood: 0.04 ± 0.02 %ID/g
SK-MEL-3 tumors
  Duration of response: over 125 days
[1]; [4]
  MRT: 47 ± 5 h
  Vd: 19 ± 3 L
  clearance: 6.67 mL/min
[1]; cynomolgus monkeys, by 72 hours post-injection
  Injected dose recovered in the urine: 28%
[2]; [5]
  Margin of lower large intestine dose below the allowable exposure limit of 45 Gy: 3.3 times
  Radiation absorbed dose to the lower large intestine: 13.3 Gy
  Radiation dose to the eye: 6.1 Gy
[2]; [6]
  Effective Dose: 1.40E+00 ± 6.30E-01 mGy/MBq
  Effective Dose Equivalent: 9.20E-01 ± 3.70E-01 mGy/MBq
  Projected human organ radiation absorbed dose: Brain: 7.00E-02 ± 1.50E-02 mGy/MBq
  Projected human organ radiation absorbed dose: Breasts: 6.40E-02 ± 1.40E-02 mGy/MBq
  Projected human organ radiation absorbed dose: Eyes: 1.30E+00 ± 6.70E-01 mGy/MBq
  Projected human organ radiation absorbed dose: Gallbladder Wall: 1.20E-01 ± 1.90E-02 mGy/MBq
  Projected human organ radiation absorbed dose: Heart Wall: 8.00E-02 ± 1.80E-02 mGy/MBq
  Projected human organ radiation absorbed dose: Kidneys: 1.10E-01 ± 7.70E-02 mGy/MBq
  Projected human organ radiation absorbed dose: Liver: 8.60E-02 ± 1.70E-02 mGy/MBq
  Projected human organ radiation absorbed dose: Lungs: 6.70E-02 ± 2.00E-02 mGy/MBq
  Projected human organ radiation absorbed dose: Muscle: 8.80E-02 ± 1.60E-02 mGy/MBq
  Projected human organ radiation absorbed dose: Osteogenic Cells: 1.60E-01 ± 3.30E-02 mGy/MBq
  Projected human organ radiation absorbed dose: Ovaries: 2.00E-01 ± 1.90E-02 mGy/MBq
  Projected human organ radiation absorbed dose: Pancreas: 9.20E-02 ± 1.90E-02 mGy/MBq
  Projected human organ radiation absorbed dose: Red Marrow: 8.70E-02 ± 1.40E-02 mGy/MBq
  Projected human organ radiation absorbed dose: Skin: 6.60E-02 ± 1.40E-02 mGy/MBq
  Projected human organ radiation absorbed dose: Small Intestine: 3.40E-01 ± 1.80E-02 mGy/MBq
  Projected human organ radiation absorbed dose: Spleen: 8.50E-02 ± 1.80E-02 mGy/MBq
  Projected human organ radiation absorbed dose: Stomach Wall: 9.80E-02 ± 1.80E-02 mGy/MBq
  Projected human organ radiation absorbed dose: Testes: 8.60E-02 ± 1.60E-02 mGy/MBq
  Projected human organ radiation absorbed dose: Thymus: 7.80E-02 ± 1.70E-02 mGy/MBq
  Projected human organ radiation absorbed dose: Uterus: 1.50E-01 ± 1.80E-02 mGy/MBq
  Projected human radiation absorbed dose: Total Body: 1.00E-01 ± 1.60E-02 mGy/MBq
[2]; extrapolated from cynomolgus monkeys, adult male phantom
  Projected human organ radiation absorbed dose: Adrenals: 8.50E-02 ± 1.80E-02 mGy/MBq
[2]; extrapolated from cynomolgus monkeys, 4.8 hour voiding interval
  Projected human organ radiation absorbed dose: Urinary Bladder Wall: 6.20E-01 ± 4.10E-02 mGy/MBq
[2]; extrapolated from cynomolgus monkeys, lower large intestine
  Projected human organ radiation absorbed dose: LLI Wall: 2.80E+00 ± 1.80E-02 mGy/MBq
[2]; extrapolated from cynomolgus monkeys, upper large intestine
  Projected human organ radiation absorbed dose: ULI Wall: 1.10E+00 ± 1.50E-02 mGy/MBq
[2]; extrapolated from cynomolgus monkeys, without thyroid blockade
  Projected human organ radiation absorbed dose: Thyroid: 1.80E+01 ± 1.30E+01 mGy/MBq
[2]; human projection, dose-limiting organ lower large intestine
  Therapeutic dose supported as safe for administration: up to 16.2 GBq
[2]; organs other than thyroid, large intestine and eyes
  Projected human radiation absorbed dose: all other organs: 0.064-1.1 mGy/MBq
[3]
  Administered activity needed to reach the lens TD5/5 of 10 Gy for cataracts: 7.7 GBq
  Administered activity needed to reach the retina TD5/5 of 45 Gy for retinopathy: 20.8 GBq
B16F10 xenografts; specific activity 55.5 GBq/mmol
  Tumor uptake: 9.28 ± 2.24 %ID/g
B16F10 xenografts; specific activity 55.5 TBq/mmol
  Tumor uptake: 10.17 ± 1.81 %ID/g
